The record followed here is ChEMBL document CHEMBL1124749, “Analogues of 1,5-bis(4-amidinophenoxy)pentane (pentamidine) in the treatment of experimental Pneumocystis carinii pneumonia” (J Med Chem, 1990).

Several values for one entry are separate records, joined by “and”; a condition that tells them apart may be missing. Identical values can stand only once.

In data set [1] the test system is Rattus norvegicus. The data set can be described thus: Ability to reduce the severity of PCP in immunosuppressed rats after (iv)administration; not tested in animals, Insoluble. The class given is functional, organism-based.
The species named for data set [2] is Rattus norvegicus. As to the kind of experiment: Ability to reduce the severity of PCP in histologic score (represents >50% lung involved with many intense areas of focal infection). The data set is classed as functional. In short, it runs like this:
(§1)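 Male Sprague-Dawley rats (150–200 g, barrier raised) were given corticosteroids to induce PCP. From week 6, groups of eight or more received the compound by single daily iv injection in 0.4 mL saline for 14 days, generally at 10 mg/kg. Rats were killed at the end of week 8. GMS-stained lung sections were scored from 0.5 to 4 (4 = >50% involvement), with saline and pentamidine control groups.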

For data set [3], the species on record is Rattus norvegicus. The data set can be described thus: Ability to reduce the severity of PCP in histologic score (represents scattered cysts,25-50% lung involved with small intense areas of infection). The class given is functional. In short, it runs like this: as §1
Data set [4] deals with Pneumocystis carinii. The data set can be described thus: (§2) Ability to reduce the severity of PCP in immunosuppressed rats after (iv) administration of 10 mg/kg/day. The data set is classed as functional. In short, it runs like this: as §1
The test system of data set [5] is Calf thymus DNA. As to the kind of experiment: DNA binding affinity at low ionic strength as change in midpoint. The data set is classed as nucleic-acid assay. The settings on record: Bos taurus.
Data set [6] deals with T1, Serine protease 1 (Homo sapiens, UniProt P07477). The data set can be described thus: Inhibition of trypsin by amidase assay.
Data set [7] has as its system Pneumocystis carinii. The description is as §2. The data set is classed as functional. In short, it runs like this:
as §1
The source holds these as a separate data set.

Data set [8] deals with Pneumocystis carinii. As to the kind of experiment: Ability to reduce the severity of PCP in immunosuppressed rats after (i.v.) administration of 10 mg/kg/day. The data set is classed as functional. The settings on record: route intravenous. In short, it runs like this:
as §1

Data set [9] in a line: Cytotoxicity in […], spleen and kidneys for pathologic changes by light microscopy.+ = animals survived without observable distress. The data set is classed as tissue-based. The settings on record: rat. In short, it runs like this: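 In corticosteroid-immunosuppressed rats given 14 daily iv doses for PCP, liver, spleen and kidneys were examined for pathology by light microscopy, and health was recorded daily. Toxicity was graded at 10 mg/kg or the highest dose tested on a scale from 0 (no local, clinical or histologic toxicity) to 4+ (≥50% of animals died).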

Data set [10] deals with Rattus norvegicus. Described as §2. The data set is classed as functional. In short, it runs like this:
as §1

Data set [11] has as its target T1, Serine protease 1. As to the kind of experiment: Inhibition of trypsin by amidase assay.

T1 sequence (P07477 whole entry): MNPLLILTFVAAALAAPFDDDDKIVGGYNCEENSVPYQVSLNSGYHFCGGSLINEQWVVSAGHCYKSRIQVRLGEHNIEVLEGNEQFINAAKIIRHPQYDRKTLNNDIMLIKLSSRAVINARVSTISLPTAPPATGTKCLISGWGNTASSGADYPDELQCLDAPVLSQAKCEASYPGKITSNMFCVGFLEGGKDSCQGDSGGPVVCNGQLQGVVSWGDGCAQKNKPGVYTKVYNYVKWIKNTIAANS

For the molecule `N=C(N)c1ccc(OCCCCCOc2ccc(C(=N)N)cc2Br)c(Br)c1`, in [1], the No. of animals entry was “Insoluble”.
On to `Cl.c1cc(C2=NCCN2)ccc1OCCCCCOc1ccc(C2=NCCN2)cc1`, for which the values for the No. of animals in data set [2], in [3] and in [4] were 0, 0 and 3, respectively. Further, in data set [5], the ΔTm was determined as 10.5 °C. In addition, in data set [6], the Ki is greater than 2000 µM.
As for `Cl.N=C(N)c1ccc(OCCCCCOc2ccc(C(=N)N)cc2)cc1` [PENTAMIDINE HYDROCHLORIDE], the No. of animals stood at 28 in [4] and 21 in data set [7]. The ΔTm in data set [5] was found to be 10.7 °C. Besides, in [6], the affinity corresponds to a Ki of 2.3 µM.
With `COc1cc(C(=N)N)ccc1OCCCOc1ccc(C(=N)N)cc1OC.Cl.Cl`, the No. of animals in [8] came to 0; in data set [4], 1; in data set [7], 7. The ΔTm in data set [5] was found to be 16.3 °C. In data set [6], this molecule registered a Ki of 1.3 µM.
On to `Cl.N=C(N)c1ccc(NCCCNc2ccc(C(=N)N)cc2)cc1`, for which the No. of animals in data set [2] was 0; in data set [3] it was 0; in data set [4], 1; in data set [7], 5 and 2. For the same molecule, the Toxicity result in data set [9] is listed as “animals survived without observable distress”. The ΔTm in data set [5] was 11.6 °C. This molecule also gave a Ki in data set [6] of 1.1 µM.
For the molecule `Cl.N=C(N)c1ccc(OCCCCOc2ccc(C(=N)N)cc2N)c(N)c1`, the No. of animals was determined as 0 in data set [2]; 0 in data set [3]; 5 in data set [4]; 2 in data set [7]; 1 in [10]. Further, in [5], the ΔTm came to 9.6 °C. In data set [6], the Ki was found to be 9.1 µM.
Regarding `Cl.Cl.N=C(N)c1ccc(OCCCCCCOc2ccc(C(=N)N)cc2)cc1`, the No. of animals in [4] and in data set [7] was 3 throughout. Further, the ΔTm in [5] turned out to be 9.1 °C. The Ki in data set [6] stood at 2.7 µM.
For the molecule `Cl.Cl.N=C(N)c1ccc(OCCCCCOc2ccc(C(=N)N)cc2[N+](=O)[O-])c([N+](=O)[O-])c1`, the No. of animals in data set [4] came out at 2; in [7], 0. Also, the ΔTm in [5] is 9.7 °C. Moreover, the affinity in data set [6], expressed as Ki, was 1 µM.
Take `Cl.N=C(N)c1ccc(NCCCCCNc2ccc(C(=N)N)cc2N)c(N)c1`: in [9], the Toxicity entry is recorded as “animals survived without observable distress”. Also, the No. of animals in data set [4] worked out at 2; in data set [7], 3. Moreover, in [5], the ΔTm was 11 °C. Moreover, affinity in [6] was put at a Ki of 4.8 µM.
`Cl.Cl.N=C(N)c1ccc(OCCCCCOc2ccc(C(=N)N)cc2Cl)c(Cl)c1`: the No. of animals in data set [4] and in data set [7] was 0 in each case. The ΔTm in data set [5] was determined as 10.5 °C.
As for `Cl.N=C(N)c1ccc(NCCNc2ccc(C(=N)N)cc2N)c(N)c1`, the Toxicity entry in data set [9] is listed as “animals survived without observable distress”. The No. of animals in [4] and in data set [7] was 0 in each case. The ΔTm in data set [5] was found to be 9.1 °C. This molecule had a Ki in data set [6] of 12.7 µM.
As for `Cl.N=C(N)c1ccc(NCCCCNc2ccc(C(=N)N)cc2N)c(N)c1`, in [9], the Toxicity result was “animals survived without observable distress”. Also, the No. of animals in [4] was determined as 4; in data set [7], 0. For the same molecule, the ΔTm in data set [5] was determined as 10.5 °C. The affinity in data set [6] corresponds to a Ki of 11.1 µM.
Take `Cl.Cl.N=C(N)c1ccc(OCCCCOc2ccc(C(=N)N)cc2Cl)c(Cl)c1`: the No. of animals in [8] was 2 and 3; in data set [4], 1; in data set [10] (in the assay text read “1.25 mg/kg/day” for “10 mg/kg/day”) it was 0. In addition, the ΔTm in data set [5] amounted to 8.9 °C.
For the molecule `N=C(N)c1ccc(OCCOc2ccc(C(=N)N)cc2)cc1`, in data set [5], the ΔTm was 5.4 °C. This molecule displayed a Ki in data set [6] of 7.3 µM.
Consider `Cl.N=C(N)c1ccc(OCCCCCCOc2ccc(C(=N)N)cc2N)c(N)c1`, for which the results for the No. of animals in data set [2], in data set [3] and in data set [4] were 0, 3 and 1, respectively. Besides, the ΔTm in [5] was found to be 9.5 °C. In addition, in [6], the affinity corresponds to a Ki of 293 µM.
As to `Cl.N=C(N)c1ccc(OCCOc2ccc(C(=N)N)cc2N)c(N)c1`, the No. of animals is 0 in data set [2], 0 in data set [3] and 4 in [4]. The ΔTm in data set [5] was 8.8 °C. In data set [11], the Ki is 5 µM.
As to `Cl.N=C(N)c1ccc(NCCCCNc2ccc(C(=N)N)cc2)cc1`, the No. of animals in data set [4] came out at 1. In addition, the ΔTm in data set [5] was 10.3 °C. In [6], this molecule registered a Ki of 1.6 µM.
`Cl.Cl.N=C(N)c1cccc(OCCCCCOc2cccc(C(=N)N)c2)c1`: in data set [9], the Toxicity result is recorded as “animals survived without observable distress”. Moreover, the No. of animals in data set [4] was determined as 3; in data set [7] it was 4. In data set [5], the ΔTm is 6.8 °C. For the same molecule, in data set [6], the Ki was determined as 3.8 µM.
With `Cl.Cl.N=C(N)c1cccc(OCCCCOc2cccc(C(=N)N)c2)c1`, the No. of animals turned out to be 1 in data set [4] and 2 in [7]. The ΔTm in data set [5] was 8.1 °C. Also, affinity in data set [6] was put at a Ki of 1.8 µM.
With `Cl.N=C(N)c1ccc(NCCCCCCNc2ccc(C(=N)N)cc2N)c(N)c1`, the Toxicity result in data set [9] was “animals survived without observable distress”. The No. of animals in data set [4] is 1; in data set [7], 3. The ΔTm in [5] was 8.3 °C. This molecule also registered a Ki in [6] of 5.3 µM.
Regarding `Cl.N=C(N)c1ccc(OCCCCCOc2ccc(C(=N)N)cc2N)c(N)c1`, the No. of animals in [2] came to 0; in data set [3], 1; in data set [4], 5. Besides, in data set [9], the Toxicity entry is listed as “animals survived without observable distress”. The ΔTm in [5] turned out to be 10.8 °C. Moreover, affinity in data set [6] was put at a Ki of 1.8 µM.
With `Cl.Cl.N=C(N)c1ccc(OCCCOc2ccc(C(=N)N)cc2N)c(N)c1`, the No. of animals in [2] is recorded as 0; in [3], 0; in data set [4], 4; in data set [7], 2; in [10] it was 1. In addition, in [5], the ΔTm amounted to 13.6 °C. The same molecule returned a Ki in data set [6] of 5.8 µM.
Consider `COc1cc(C(=N)N)ccc1OCCCCOc1ccc(C(=N)N)cc1OC.Cl.Cl`, for which the results for the No. of animals in data set [4] and in data set [7] were 4 and 3, respectively. Moreover, the ΔTm in data set [5] was determined as 10.2 °C.
`Cl.Cl.N=C(N)c1ccc(OCCCCOc2ccc(C(=N)N)cc2[N+](=O)[O-])c([N+](=O)[O-])c1`: the No. of animals in [4] and in [7] was 0 each time. For the same molecule, the ΔTm in [5] was found to be 8.5 °C. Moreover, in data set [6], the Ki worked out at 5.4 µM.
In the case of `Cl.N=C(N)c1ccc(NCCCCCNc2ccc(C(=N)N)cc2[N+](=O)[O-])c([N+](=O)[O-])c1`, the No. of animals in [8] is 2 and 1; in data set [4], 3. In data set [5], the ΔTm was 12.7 °C. The same molecule showed a Ki in data set [6] of 8 µM.
On to `Cl.Cl.N=C(N)c1ccc(OCCCCOc2ccc(C(=N)N)cc2)cc1`, for which, in [9], the Toxicity result was “Non-toxic”. Also, the figures for the No. of animals in data set [8], in data set [4] and in [7] were 0, 0 and 8, respectively. Also, in [5], the ΔTm was found to be 8.3 °C. The molecule also came in with a Ki in data set [6] of 1.5 µM.
With `COc1cc(C(=N)N)ccc1OCCCCCOc1ccc(C(=N)N)cc1OC.Cl.Cl`, the No. of animals in data set [4] was 4; in data set [7] it was 2. Besides, in [5], the ΔTm is 12 °C. Besides, the Ki in data set [6] came to 1.3 µM.
Take `Cl.N=C(N)c1ccc(NCCCCCNc2ccc(C(=N)N)cc2)cc1`: the No. of animals in data set [4] is on record as 2. The ΔTm in data set [5] is 11.3 °C. Further, the Ki in data set [6] was found to be 1.4 µM.
On to `Cl.Cl.N=C(N)c1cccc(OCCCCCCOc2cccc(C(=N)N)c2)c1`, for which the Toxicity result in data set [9] is recorded as “animals survived without observable distress”. Further, the figures for the No. of animals in data set [4] and in [7] were 4 and 1, respectively. In addition, the ΔTm in data set [5] came out at 7.3 °C. Besides, in [6], the affinity, expressed as Ki, was 4 µM.
`Cl.Cl.N=C(N)c1ccc(OCCCOc2ccc(C(=N)N)cc2)cc1`: the Toxicity entry in [9] is listed as “animals survived without observable distress”. The No. of animals in data set [4] is on record as 4; in [7], 3. Further, the ΔTm in data set [5] worked out at 14.7 °C. In data set [6], this molecule yielded a Ki of 3.3 µM.
In the case of `Cl.N=C(N)c1ccc(NCCCNc2ccc(C(=N)N)cc2N)c(N)c1`, the Toxicity result in data set [9] is “animals survived without observable distress”. Moreover, the No. of animals in data set [4] stood at 4; in data set [7], 1. Besides, the ΔTm in data set [5] stood at 11 °C. Also, the Ki in data set [6] was 10.3 µM.
Regarding `Cl.Cl.N=C(N)c1cccc(OCCCOc2cccc(C(=N)N)c2)c1`, the No. of animals in data set [4] is given as 1; in data set [7], 2. Also, the ΔTm in data set [5] was determined as 7.6 °C. In [6], the Ki stood at 1.1 µM.
